# Rows were chosen to be rich in hits. Some 1.8% of all compounds tested hit in one or more screens of this group.
# PPC-1+TRAIL kill: compounds killing PPC-1 cancer cells with TRAIL present (potentiator screen, no TRAIL-free arm); AID 1443; 220,000 tested, 0.41% active; PPC-1 cells + TRAIL, ATPLite viability luminescence; cell killing (% activity), % at 4 µM or 5 µM;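 active means cell killing above 50% in the first pass at 4 µM, then a duplicate retest at 5 µM averaging 50% or more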;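 further: plate controls were cells with TRAIL plus DMSO for no effect and medium-only wells lacking cells for full effect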
# STAT1 inh: inhibitors of IFN-gamma induced STAT1 signaling; NIH 3T3 STAT1-luciferase reporter, luminescence; 200,000 tested, 0.35% active; inhibition, % at 5.5 µM; AID 920;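 active means inhibition above a set limit, the mean inhibition across all tested compounds plus 3 SD, cut at about 34% in these data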;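 further: 0% = IFN-gamma with DMSO and 100% = IFN-gamma with 300 µM nifuroxazide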
# STAT3 activator: activators of IL-6 induced STAT3 signaling | U3A cells, IL-6 STAT3-luciferase reporter, luminescence; 100% = signal with IL-6 EC80 alone | activation (% of control), % at 5.6 µM | 190,000 tested, 0.91% active | AID 871;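 active means activation above the screen-wide mean of compound activation plus 3 SD, cut at about 130% in these data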;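 further: 0% = background luminescence of wells with medium and substrate only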
#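 Material: human STAT1-deficient U3A cells with stable STAT3-luciferase reporter / Probe or stimulus: IL-6 stimulus at 33 ng/mL final / Schedule: 1 h compound pre-exposure, 6 h IL-6 stimulation, 37 °C / Technique: luminescence / Read-out basis: percent of IL-6-only median luminescence / Control set: IL-6-only high control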
# STAT3 blocker: reduces IL-6 driven STAT3 reporter signal; inhibition, % at 5.5 µM; U3A cells, IL-6 STAT3-luciferase reporter, luminescence; host cell line lacks STAT1; 190,000 tested, 0.89% active;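 active means inhibition above the mean inhibition across all screened compounds plus 3 SD, cut at about 44% in these data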;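 further: 0% = DMSO only wells and 100% = 100 µM nifuroxazide control wells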
# TRAIL sens C8: caspase-8 TRAIL sensitization. NB7+C8 cells + TRAIL, ATPlite viability luminescence. inhibition (viability loss, TRAIL sensitization), % at 10 µM. 360,000 tested, 1% active. AID 624354;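 active means compounds causing at least 50% loss of cell viability in the single-dose screen, relative to plate controls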
# PPC1 cytotox: kills PPC-1 cells; shares compounds with PPC-1+TRAIL kill; PPC-1 viability, ATPlite luminescence, overnight; cytotoxicity, % at 5 µM; 1,200 tested, 50% active; AID 1447;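 active means reconfirmed compounds whose average cytotoxicity reaches 50% or more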;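 further: 0% = DMSO-treated cells and 100% = wells holding medium but no cells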
# Numbers without * were called inactive; . = not tested or not shown.
SMILES,PPC-1+TRAIL kill,STAT1 inh,STAT3 activator,STAT3 blocker,TRAIL sens C8,PPC1 cytotox
O=C1C(Nc2ccc(O)cc2)=C/C(=N/S(=O)(=O)c2cccs2)c2ccccc21,73*,90*,26,86*,96*,74*
O=C(c1ccc(S(=O)(=O)N2CCC(c3nc4ccccc4s3)CC2)cc1)N1CCOCC1,6,.,.,.,-7,.
CC(C)n1nnnc1C1c2ccccc2C(=O)N1CCCn1ccnc1 (stereo not given),.,.,.,.,-4,.
O=C(/C=C/c1ccc2c(c1)OCO2)Nc1cccnc1,60*,-33,82,25,70*,57*
COc1ccc(OC)c(-c2nn(-c3ccccc3)cc2C(=O)NCC(c2ccco2)N2CCCC2)c1 (stereo not given),.,.,.,.,-1,.
CC(=C/c1ccccc1)/C=N/NC(=O)c1ccccn1,82*,.,.,.,85*,81*
N/C(=N\OC(=O)c1ccccc1Cl)c1ccccn1,66*,78*,46,69*,79*,70*
CCOC(=O)c1nn(-c2ccc(C)cc2)cc1C(=O)c1ccccc1,39,-48,93,6,53*,45
C[C@H](CO)N1C[C@H](C)[C@@H](CN(C)C(=O)NC2CCCCC2)Oc2c(NS(=O)(=O)c3ccc(F)cc3)cccc2C1=O,.,.,.,.,-10,.
CC(/C=N/NC(=O)c1c(Br)cnn1C)=C\c1ccccc1,15,-22,103,-3,3,.
Cc1ccc(C(=O)Nc2cccc(C(=O)N3CCOCC3)c2)cc1,-17,-6,105,-3,3,.
COC(=O)c1ccc2nc(NC(=O)CSCC(=O)OCC(=O)c3ccccc3)sc2c1,10,-10,106,-10,16,.
CCCS(=O)(=O)NC(=O)C1(C)CCN(C(=O)c2ccc3ccccc3c2)C1 (stereo not given),.,.,.,.,-11,.
Cc1cc(C(=O)N2CCC2(C)C(=O)Nc2cccc3ccccc23)nn1C (stereo not given),.,.,.,.,-12,.
CNC(=O)CN1C(=O)CSc2ncccc21,7,-2,101,4,-8,.
Cc1noc(C)c1COC(=O)c1cc(S(=O)(=O)N2CCOCC2)ccc1F,.,.,.,.,-14,.
Cn1c(=O)c2c([nH]c(=S)n2Cc2ccc(Cl)cc2)n(C)c1=O,.,.,.,.,12,.
C/C(=N/Nc1ccc([N+](=O)[O-])cc1)c1c[nH]c2ccccc12,.,.,.,.,-3,.
Cc1ccc(S(=O)(=O)Nc2cccc3ncccc23)s1,20,-95,115,-15,27,30
CCCCCc1ccc(-c2cn(Cc3ccc(C(=O)c4ccccc4)cc3)nn2)cc1,.,.,.,.,16,.
